The full list was thinned out, with hits kept by preference.
G6PDH CS: counter-screen for G6PDH assay hits: L. mesenteroides G6PDH inhibition | Purified L. mesenteroides G6PDH, diaphorase/resazurin coupled fluorescence, 45 min | inhibition, % at 5 µM | 0.12% of 200,000 active
Redox H2O2 prof: compounds producing H2O2 with reducing agent – biochemical, NIH compound library profiling, artefact control for MLSCN library redox annotation, primary screen; DTT-dependent redox cycling H2O2, phenol red/HRP absorbance; 100% = 100 µM peroxide control, 0% = buffer; 0.03% of 200,000 active; activation, % at 10 µM;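 active = activation of at least 50% relative to the plate's high and low controls in the primary single-dose screen; inactive = activation below 50%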;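 note: compound incubated with DTT at 0.8 mM final as the reducing agent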
L major viab: Leishmania major promastigote growth inhibition; Leishmania major promastigotes, resazurin fluorescence viability; inhibition, % at 10 µM; 9% of 200,000 active;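 note: promastigotes grown with compound for 44 hours at 28 °C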
Diaphorase act: counter-screen for diaphorase-based assays: diaphorase activators and chemical reducers. Diaphorase/resazurin coupled assay, resorufin fluorescence, 16 min; hits give high values; 1 = vehicle wells, 0 = NADH-free wells. activation factor at 20 µM. 0.005% of 190,000 active;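 active = diaphorase activity raised at least twofold by the compound at 20 µM; inactive = activation factor below 2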
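Test system: Clostridium kluyveri diaphorase, purified enzyme; input: enzyme 0.07 U/mL final; buffer or medium: 50 mM HEPES pH 7.4 with 4.542 mM MgCl2, 0.005% Tween 20; also added: 0.114 mM NADH and 0.1 mM resazurin, final amounts; schedule: 16 min enzyme reaction, ambient temperature; technique: fluorescence of resorufin, 544 nm excitation, 590 nm emission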
Diaph inh CS: inhibits diaphorase or chemically oxidizes, flagging diaphorase assay artifacts. inhibition, % at 20 µM. 0.69% of 190,000 active. AID 1217. diaphorase resazurin-to-resorufin fluorescence, NADH, 16 min; bacterial (C. kluyveri) enzyme, not human;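 active = primary screen inhibition at 20 µM above a set limit, cut at about 50% in these data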
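System: Diaphorase enzyme from Clostridium kluyveri | Amount: Enzyme working solution with 0.14 U/mL diaphorase | Benchmarks: No-NADH positive control and DMSO neutral control | Signal: Fluorescence of resorufin formed from resazurin, Ex 544/Em 590 nm | Schedule: 16-min room-temperature incubation before reading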
PfG6PD inh: PfG6PD (Plasmodium falciparum) enzyme inhibition. PfGluPho enzyme, NADPH resazurin-diaphorase fluorescence. inhibition, % at 20 µM. 0.78% of 350,000 active;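 active = inhibition reaching at least a set limit at 20 µM in the primary screen, cut at about 59% in these data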
Hits are given with their value; – = inactive; · = no result shown. Cut-off read from the data, not from the text of the source, unless noted: active = inhibition above about 50%; inactive = the rest.

SMILES	G6PDH CS	Redox H2O2 prof	L major viab	Diaphorase act	Diaph inh CS	PfG6PD inh
CC[n+]1c(/C=C/N(C)c2ccccc2)oc2ccc(F)cc21	–	–	83.6	–	–	–
O=S(=O)(Nc1ccc2c(c1)OCO2)c1ccc(Cl)cc1F	·	·	·	·	·	–
CCOc1ccc(NC(=S)Nc2ccccc2C2(C)CC2)cc1	–	–	–	–	–	–
c1ccc(COc2ccc(OCCCCN3CCCCC3)cc2)cc1	–	–	100.4	–	–	–
COc1ccccc1C(C[N+](=O)[O-])c1c(N)n(C)c(=O)n(C)c1=O (stereo not given)	·	·	·	·	·	–
OCC1(CCc2ccccc2)CCCN(CCCc2ccccc2)C1 (stereo not given)	·	·	·	·	·	–
O=C(O)c1c(-c2ccc(Cl)cc2)cn2ccccc12	–	–	–	–	–	–
CSc1nsc(SCC(=O)Nc2ccccc2F)n1	·	·	·	·	·	–
O=C(Nc1ccc2nc(-c3cccnc3)[nH]c2c1)c1ccccc1F	–	–	–	–	–	–
N#CCSc1nnc(Nc2ccccc2)s1	–	–	65	–	–	–
CN(C)c1ccc(C2CC(c3ccccc3)=Nc3nc(-c4ccccc4)cn32)cc1 (stereo not given)	–	–	91	–	–	·
COc1ccc2c(c1)c1nnc(SCC(=O)N3C(C)CCCC3C)nc1n2C (stereo not given)	–	–	78.1	–	–	–
CN1CCN(Cc2ccc(-c3ccc(Cl)cc3)o2)CC1	–	–	94	–	–	–
O=C(c1ccco1)N1N=C(c2cccs2)CC1c1cc([N+](=O)[O-])ccc1O (stereo not given)	·	·	·	·	·	–
COc1ccc(-c2cc(-c3cccs3)c(C#N)c(SCC(=O)NCc3ccccc3OC)n2)cc1	–	–	91	–	–	–
CCN(CC)S(=O)(=O)c1ccc(NC(=O)c2ccc(N(C)S(C)(=O)=O)cc2)cc1	–	–	–	–	–	–
Cn1c(-c2ccccc2)cnc1NCc1cccc([N+](=O)[O-])c1	·	·	·	·	·	–
O=C(N/N=C/c1cc([N+](=O)[O-])ccc1O)C1CCCCC1	–	–	97	–	56	–
Cc1cnc(C(=O)OCc2ccc(C#N)cc2)cn1	·	·	·	·	·	–
N/C(=N\OC(=O)/C=C/c1ccccc1)c1ccncc1	–	–	–	–	–	–
Cc1nn(CC(N)=O)c(=O)c2ccccc12	–	–	100	–	–	–
CCN1CCN(c2cc(C)c3cc(NC(=S)N4CCCCC4)ccc3n2)CC1	–	–	58	–	–	–
CCc1ccc(N2CSC3=C(C#N)C(c4cccs4)CC(=O)N3C2)cc1 (stereo not given)	–	–	–	–	–	62.4
CCOCCCNCc1ccc(OCc2ccccc2Cl)cc1	–	–	100	–	–	–
CC(Oc1cccc(Cl)c1)C(=O)Nc1ccc(N2CCOCC2)cc1N1CCOCC1 (stereo not given)	·	·	·	·	·	–
SMILES	G6PDH CS	Redox H2O2 prof	L major viab	Diaphorase act	Diaph inh CS	PfG6PD inh
Cc1ccc(N2C(N)=C(C#N)C(c3cccs3)C3=C2CC(C)(C)CC3=O)cc1 (stereo not given)	–	–	98	–	–	–
NS(=O)(=O)c1ccc(NC(=S)N2CCN(Cc3ccc4c(c3)OCO4)CC2)cc1	–	–	–	–	–	–
Fc1cc(Br)ccc1COc1ccc(-c2nnco2)cc1	·	·	·	·	·	–
CN(C)CCCNC(=O)/C(=C\c1ccc(-c2ccc(Br)cc2)o1)NC(=O)c1ccccc1	–	–	100.5	–	–	–
COc1c(N2C[C@@H]3CCCN[C@@H]3C2)c(F)cc2c(=O)c(C(=O)O)cn(C3CC3)c12	·	·	·	·	·	–
Cc1cccc(C)c1N1CCN(c2ccc3nnc(C(F)(F)F)n3n2)CC1	–	–	59.8	–	–	–
Cc1nc2ccccc2nc1OCc1ccc([N+](=O)[O-])cc1	–	–	–	–	–	–
CC(=O)Oc1ccc2ccccc2c1C(NC(=O)C(C)C)c1cccc([N+](=O)[O-])c1 (stereo not given)	–	–	99	–	–	–
COc1ccccc1OCC(O)Cn1c(=N)n(Cc2ccccc2)c2ccccc21 (stereo not given)	–	–	101	–	–	–
Oc1ccc(C(c2nnnn2CCc2ccccc2)N2CCN(c3nc4ccccc4s3)CC2)cc1 (stereo not given)	·	·	·	·	·	–
O=c1ccc2cc3c([nH]c4ccc(Br)cc43)oc-2c1O	–	–	–	–	76	·
COCc1c(C(=O)N2CCc3ccccc32)oc2ccccc12	·	·	·	·	·	–
Cc1cc(C)cc(OCCCOc2cccc3cccnc23)c1	–	–	82	–	–	–

Bioassay records (PubChem)
